Values after ≈ are worked out from the molar mass of the structure shown.
How the values were obtained:
Type in all cases: functional
Staphylococcus aureus [1] = test: In vitro minimum inhibitory concentration for antibacterial activity against Staphylococcus aureus B1 (inducibly MLSb-resistant strain encoded by the erm(C) gene)
In short: (§1)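 Agar dilution MIC determined by the Japan Society of Chemotherapy standard method for aerobic bacteria.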

Streptococcus pneumoniae [2] = test: In vitro minimum inhibitory concentration for antibacterial activity against Streptococcus pneumoniae 210 (efflux-resistant strain encoded by the mef(A) gene); in short: as §1
Haemophilus influenzae [3] = test: In vitro minimum inhibitory concentration for antibacterial activity against Haemophilus influenzae ATCC 43095 (ampicillin-susceptible strain that does not produce beta-lactamase); in short: as §1
Staphylococcus aureus [4] = test: In vitro minimum inhibitory concentration for antibacterial activity against erythromycin-susceptible strain Staphylococcus aureus […]
In short: (§2)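 MIC by agar dilution following the Japan Society of Chemotherapy standard method for aerobic bacteria. S. aureus 209P-JC and S. pneumoniae IID553 are erythromycin-susceptible strains.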

Staphylococcus aureus [5] = test: In vitro minimum inhibitory concentration for antibacterial activity against Staphylococcus aureus SR138 (constitutively MLSb-resistant strain encoded by the erm(A) gene); in short: as §1
Streptococcus pneumoniae [6] = test: In vitro minimum inhibitory concentration for antibacterial activity against Streptococcus pneumoniae 211 (MLSb-resistant strain encoded by the erm(B) gene); in short: as §1
Haemophilus influenzae [7] = test: In vitro minimum inhibitory concentration for antibacterial activity against Haemophilus influenzae ATCC 33533 (ampicillin-resistant strain that produces beta-lactamase); in short: as §1
Streptococcus pneumoniae [8] = test: In vitro minimum inhibitory concentration for antibacterial activity against erythromycin-susceptible strain Streptococcus pneumoniae IID553; in short: as §2

Compound | MIC (Staphylococcus aureus [1]) | MIC (Streptococcus pneumoniae [2]) | MIC (Haemophilus influenzae [3]) | MIC (Staphylococcus aureus [4]) | MIC (Staphylococcus aureus [5]) | MIC (Streptococcus pneumoniae [6]) | MIC (Haemophilus influenzae [7]) | MIC (Streptococcus pneumoniae [8])
CC[C@H]1OC(=O)[C@H](C)[C@@H](OC(=O)Cc2ccccc2)[C@H](C)[C@@H](O[C@@H]2O[C@H](C)C[C@H](N(C)C)[C@H]2O)[C@@](C)(OC)C[C@@H](C)C(=O)[C@H](C)[C@@H](O)[C@]1(C)O | 6.25 µg/mL (≈ 8.83 µM) | 0.78 µg/mL (≈ 1.1 µM) | 100 µg/mL (≈ 141 µM) | 1.56 µg/mL (≈ 2.2 µM) | > 100 µg/mL | > 100 µg/mL | 100 µg/mL (≈ 141 µM) | 0.78 µg/mL (≈ 1.1 µM)
CC[C@H]1OC(=O)[C@H](C)[C@@H](OC(=O)Cc2ccccn2)[C@H](C)[C@@H](OC2O[C@H](C)C[C@H](N(C)C)[C@H]2O)[C@@](C)(OC)C[C@@H](C)C(=O)[C@H](C)[C@@H](O)[C@]1(C)O (stereo partly drawn) | 1.56 µg/mL (≈ 2.2 µM) | 0.39 µg/mL (≈ 0.55 µM) | 50 µg/mL (≈ 70.5 µM) | 1.56 µg/mL (≈ 2.2 µM) | > 100 µg/mL | > 100 µg/mL | 25 µg/mL (≈ 35.3 µM) | 0.39 µg/mL (≈ 0.55 µM)
CC[C@H]1OC(=O)[C@H](C)[C@@H](OC(=O)Cc2cccnc2)[C@H](C)[C@@H](OC2O[C@H](C)C[C@H](N(C)C)[C@H]2O)[C@@](C)(OC)C[C@@H](C)C2=NCCN3C(=O)O[C@@]1(C)[C@H]3[C@H]2C (stereo partly drawn) | 0.39 µg/mL (≈ 0.514 µM) | 0.2 µg/mL (≈ 0.264 µM) | 6.25 µg/mL (≈ 8.24 µM) | 0.2 µg/mL (≈ 0.264 µM) | > 100 µg/mL | > 100 µg/mL | 3.13 µg/mL (≈ 4.12 µM) | 0.05 µg/mL (≈ 0.0659 µM)
CC[C@H]1OC(=O)[C@H](C)[C@@H](OC(=O)Cc2ccncc2)[C@H](C)[C@@H](OC2O[C@H](C)C[C@H](N(C)C)[C@H]2O)[C@@](C)(OC)C[C@@H](C)C(=O)[C@H](C)[C@@H](O)[C@]1(C)O (stereo partly drawn) | 1.56 µg/mL (≈ 2.2 µM) | 0.39 µg/mL (≈ 0.55 µM) | 50 µg/mL (≈ 70.5 µM) | 0.78 µg/mL (≈ 1.1 µM) | > 100 µg/mL | > 100 µg/mL | 50 µg/mL (≈ 70.5 µM) | 0.39 µg/mL (≈ 0.55 µM)
CC[C@H]1OC(=O)[C@H](C)[C@@H](OC(=O)Cc2cccnc2)[C@H](C)[C@@H](OC2O[C@H](C)C[C@H](N(C)C)[C@H]2O)[C@@](C)(O)C[C@@H](C)[C@H](O)[C@H](C)[C@@H](O)[C@]1(C)O (stereo partly drawn) | 6.25 µg/mL (≈ 8.97 µM) | 0.78 µg/mL (≈ 1.12 µM) | 12.5 µg/mL (≈ 17.9 µM) | 3.13 µg/mL (≈ 4.49 µM) | > 100 µg/mL | > 100 µg/mL | 12.5 µg/mL (≈ 17.9 µM) | 0.78 µg/mL (≈ 1.12 µM)
CC[C@H]1OC(=O)[C@H](C)[C@@H](OC(=O)Cc2ccccn2)[C@H](C)[C@@H](OC2O[C@H](C)C[C@H](N(C)C)[C@H]2O)[C@@]2(C)C[C@@H](C)[C@H](OC(=O)O2)[C@H](C)[C@H]2OC(=O)O[C@@]21C (stereo partly drawn) | 0.78 µg/mL (≈ 1.04 µM) | 0.2 µg/mL (≈ 0.267 µM) | 6.25 µg/mL (≈ 8.35 µM) | 0.2 µg/mL (≈ 0.267 µM) | > 100 µg/mL | 100 µg/mL (≈ 134 µM) | 6.25 µg/mL (≈ 8.35 µM) | 0.05 µg/mL (≈ 0.0668 µM)
CC[C@H]1OC(=O)[C@H](C)[C@@H](O)[C@H](C)[C@@H](OC2O[C@H](C)C[C@H](N(C)C)[C@H]2O)[C@@]2(C)C[C@@H](C)[C@H](OC(=O)O2)[C@H](C)[C@H]2OC(=O)O[C@@]21C (stereo partly drawn) | > 100 µg/mL | 1.56 µg/mL (≈ 2.48 µM) | 50 µg/mL (≈ 79.4 µM) | 12.5 µg/mL (≈ 19.8 µM) | > 100 µg/mL | > 100 µg/mL | 100 µg/mL (≈ 159 µM) | 0.78 µg/mL (≈ 1.24 µM)
CC[C@H]1OC(=O)[C@H](C)[C@@H](OC(=O)Cc2cccnc2)[C@H](C)[C@@H](OC2O[C@H](C)C[C@H](N(C)C)[C@H]2O)[C@@](C)(O)C[C@@H](C)/C(=N\O)[C@H](C)[C@@H](O)[C@]1(C)O (stereo partly drawn) | 1.56 µg/mL (≈ 2.2 µM) | 0.78 µg/mL (≈ 1.1 µM) | 12.5 µg/mL (≈ 17.6 µM) | 1.56 µg/mL (≈ 2.2 µM) | > 100 µg/mL | > 100 µg/mL | 12.5 µg/mL (≈ 17.6 µM) | 0.39 µg/mL (≈ 0.549 µM)
CC[C@H]1OC(=O)[C@H](C)[C@@H](OC(=O)c2cccc(OC)c2)[C@H](C)[C@@H](OC2O[C@H](C)C[C@H](N(C)C)[C@H]2O)[C@@](C)(OC)C[C@@H](C)C(=O)[C@H](C)[C@@H](O)[C@]1(C)O (stereo partly drawn) | 50 µg/mL (≈ 69.1 µM) | 1.56 µg/mL (≈ 2.15 µM) | > 100 µg/mL | 25 µg/mL (≈ 34.5 µM) | > 100 µg/mL | > 100 µg/mL | 100 µg/mL (≈ 138 µM) | 1.56 µg/mL (≈ 2.15 µM)
CC[C@H]1OC(=O)[C@H](C)[C@@H](OC(=O)Cc2cccnc2)[C@H](C)[C@@H](OC2O[C@H](C)C[C@H](N(C)C)[C@H]2O)[C@@](C)(O)C[C@@H](C)C(=O)[C@H](C)[C@H]2OC(=O)O[C@@]21C (stereo partly drawn) | 0.39 µg/mL (≈ 0.541 µM) | 0.2 µg/mL (≈ 0.277 µM) | 3.13 µg/mL (≈ 4.34 µM) | 0.2 µg/mL (≈ 0.277 µM) | > 100 µg/mL | > 100 µg/mL | 3.13 µg/mL (≈ 4.34 µM) | 0.05 µg/mL (≈ 0.0694 µM)
CC[C@H]1OC(=O)[C@H](C)[C@@H](OC(=O)Cc2ccc(OC)cc2)[C@H](C)[C@@H](OC2O[C@H](C)C[C@H](N(C)C)[C@H]2O)[C@@](C)(OC)C[C@@H](C)C(=O)[C@H](C)[C@@H](O)[C@]1(C)O (stereo partly drawn) | 12.5 µg/mL (≈ 16.9 µM) | 0.78 µg/mL (≈ 1.06 µM) | 100 µg/mL (≈ 136 µM) | 1.56 µg/mL (≈ 2.11 µM) | > 100 µg/mL | > 100 µg/mL | 50 µg/mL (≈ 67.8 µM) | 0.78 µg/mL (≈ 1.06 µM)

— ChEMBL document CHEMBL1145811, “Synthesis and antibacterial activity of a novel series of acylides: 3-O-(3-pyridyl)acetylerythromycin A derivatives” (J Med Chem, 2003)
